According to ChEMBL document CHEMBL1811752, “Synthesis and pharmacological characterization of bicyclic triple reuptake inhibitor 3-aryl octahydrocyclopenta[c]pyrrole analogues” (J Med Chem, 2011):

Assays:
Cytochrome P450 3A4 = Cytochrome P450 3A4 (Homo sapiens, UniProt P08684); experiment: Inhibition of CYP3A4 in human liver microsomes by LC-MS/MS analysis; assay type: ADME, Microsome
Outline: (§1)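 Human liver microsomes incubated with isoform-specific substrates and compound, typically 0.1–25 μM. Metabolite formation read by LC-MS/MS, […]. IC50 calculated from the decrease in metabolite formation relative to vehicle control.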

[1] = Half life in mouse liver microsomes at 3 uM by LC-MS/MS analysis; assay type: ADME, Microsome
Outline: (§2)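 Human or mouse liver microsomes (0.5 mg/mL) incubated with 3 μM compound at 37 °C. Reaction started with NADPH and stopped with methanol containing internal standard. Loss of compound followed over 45 min by LC-MS/MS. Peak area ratio to internal standard plotted against time and the slope of the line taken.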

[2] = target: Sodium-dependent dopamine transporter (Homo sapiens, UniProt Q01959); experiment: Inhibition of dopamine reuptake at DAT expressed in CHO-K1 cells; assay type: cell-based
Sequence of Sodium-dependent dopamine transporter (Q01959 whole entry): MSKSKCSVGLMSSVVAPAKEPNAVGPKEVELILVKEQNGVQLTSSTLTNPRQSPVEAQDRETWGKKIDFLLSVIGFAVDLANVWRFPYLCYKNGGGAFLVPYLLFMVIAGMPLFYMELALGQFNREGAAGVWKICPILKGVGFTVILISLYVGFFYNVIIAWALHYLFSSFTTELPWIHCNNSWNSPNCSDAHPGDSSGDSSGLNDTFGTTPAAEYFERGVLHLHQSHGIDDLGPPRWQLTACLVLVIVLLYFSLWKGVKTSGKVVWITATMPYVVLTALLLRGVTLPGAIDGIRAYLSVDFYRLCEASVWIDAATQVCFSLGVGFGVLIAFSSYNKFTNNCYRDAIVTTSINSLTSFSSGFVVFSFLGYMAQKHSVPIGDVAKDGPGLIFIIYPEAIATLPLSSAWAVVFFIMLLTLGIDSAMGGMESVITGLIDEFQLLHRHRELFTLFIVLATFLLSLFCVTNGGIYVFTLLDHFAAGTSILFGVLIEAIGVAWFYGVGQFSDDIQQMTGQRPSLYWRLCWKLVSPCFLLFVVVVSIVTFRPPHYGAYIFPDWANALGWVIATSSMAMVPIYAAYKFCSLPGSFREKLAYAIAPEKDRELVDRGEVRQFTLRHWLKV

Cytochrome P450 2C9 = Cytochrome P450 2C9 (Homo sapiens, UniProt P11712); experiment: Inhibition of CYP2C9 in human liver microsomes by LC-MS/MS analysis; assay type: ADME, Microsome; outline: as §1
Sequence of Cytochrome P450 2C9 (P11712 whole entry): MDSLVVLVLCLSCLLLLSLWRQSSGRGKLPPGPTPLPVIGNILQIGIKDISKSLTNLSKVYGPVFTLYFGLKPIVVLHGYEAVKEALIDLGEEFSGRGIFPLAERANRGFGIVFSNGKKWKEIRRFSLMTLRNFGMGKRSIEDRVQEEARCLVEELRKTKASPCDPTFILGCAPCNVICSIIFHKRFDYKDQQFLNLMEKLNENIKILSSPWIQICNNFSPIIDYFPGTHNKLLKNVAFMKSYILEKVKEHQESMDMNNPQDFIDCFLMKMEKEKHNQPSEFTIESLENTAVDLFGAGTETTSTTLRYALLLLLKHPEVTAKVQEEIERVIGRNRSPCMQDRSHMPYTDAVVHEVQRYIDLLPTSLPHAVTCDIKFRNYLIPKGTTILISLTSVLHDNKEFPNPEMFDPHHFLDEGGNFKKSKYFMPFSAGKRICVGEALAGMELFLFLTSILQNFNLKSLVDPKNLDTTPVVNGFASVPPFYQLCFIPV

CYP1A = target: T1, CYP1A (Homo sapiens, UniProt P04798+P05177); experiment: Inhibition of CYP1A in human liver microsomes by LC-MS/MS analysis; assay type: ADME, Microsome; outline: as §1
T1 sequence (P04798 whole entry): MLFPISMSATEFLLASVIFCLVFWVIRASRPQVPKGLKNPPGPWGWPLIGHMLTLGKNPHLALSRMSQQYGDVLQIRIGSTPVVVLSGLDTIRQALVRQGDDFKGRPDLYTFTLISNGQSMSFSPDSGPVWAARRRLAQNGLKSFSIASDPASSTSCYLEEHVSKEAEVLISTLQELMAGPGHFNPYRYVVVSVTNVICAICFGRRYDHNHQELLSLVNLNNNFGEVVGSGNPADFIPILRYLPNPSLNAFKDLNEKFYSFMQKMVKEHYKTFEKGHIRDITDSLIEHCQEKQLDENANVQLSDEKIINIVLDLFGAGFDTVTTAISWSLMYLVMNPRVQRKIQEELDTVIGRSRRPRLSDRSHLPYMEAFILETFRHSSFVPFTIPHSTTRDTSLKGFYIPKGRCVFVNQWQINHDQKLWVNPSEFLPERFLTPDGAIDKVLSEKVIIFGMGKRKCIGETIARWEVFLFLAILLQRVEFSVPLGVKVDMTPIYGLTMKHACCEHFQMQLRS
T1 sequence (P05177 whole entry): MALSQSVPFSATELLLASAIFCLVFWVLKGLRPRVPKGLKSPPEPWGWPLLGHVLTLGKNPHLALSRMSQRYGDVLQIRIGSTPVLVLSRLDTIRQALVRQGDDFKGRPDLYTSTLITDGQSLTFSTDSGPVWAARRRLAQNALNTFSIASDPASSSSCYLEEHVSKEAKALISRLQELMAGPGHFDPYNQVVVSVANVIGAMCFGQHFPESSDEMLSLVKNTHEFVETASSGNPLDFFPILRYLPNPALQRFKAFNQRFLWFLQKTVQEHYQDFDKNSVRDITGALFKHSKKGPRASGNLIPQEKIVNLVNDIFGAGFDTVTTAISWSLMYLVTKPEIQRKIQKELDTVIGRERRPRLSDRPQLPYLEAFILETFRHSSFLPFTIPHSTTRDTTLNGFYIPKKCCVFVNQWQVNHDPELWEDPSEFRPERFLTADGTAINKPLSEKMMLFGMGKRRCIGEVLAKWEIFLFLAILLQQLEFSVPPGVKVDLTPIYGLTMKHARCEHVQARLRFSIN

Cytochrome P450 2D6 = Cytochrome P450 2D6 (Homo sapiens, UniProt P10635); experiment: Inhibition of CYP2D6 in human liver microsomes by LC-MS/MS analysis; assay type: ADME, Microsome; outline: as §1
Sequence of Cytochrome P450 2D6 (P10635 whole entry): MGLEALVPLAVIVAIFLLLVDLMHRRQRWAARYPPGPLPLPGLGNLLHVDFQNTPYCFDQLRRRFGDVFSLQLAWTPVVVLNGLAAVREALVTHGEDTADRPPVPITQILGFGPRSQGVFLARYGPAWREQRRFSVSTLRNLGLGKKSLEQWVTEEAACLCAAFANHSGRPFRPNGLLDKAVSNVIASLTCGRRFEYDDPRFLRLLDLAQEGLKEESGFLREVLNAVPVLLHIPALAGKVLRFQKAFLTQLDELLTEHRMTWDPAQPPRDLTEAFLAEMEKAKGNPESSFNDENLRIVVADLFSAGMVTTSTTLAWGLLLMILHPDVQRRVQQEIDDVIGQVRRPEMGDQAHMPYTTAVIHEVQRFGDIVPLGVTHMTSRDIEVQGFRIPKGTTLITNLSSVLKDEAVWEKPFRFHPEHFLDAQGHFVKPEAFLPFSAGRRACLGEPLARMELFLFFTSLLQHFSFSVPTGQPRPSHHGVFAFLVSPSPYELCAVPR

[3] = Half life in human liver microsomes at 3 uM by LC-MS/MS analysis; assay type: ADME, Microsome; outline: as §2
[4] = target: Sodium-dependent noradrenaline transporter (Homo sapiens, UniProt P23975); experiment: Inhibition of norepinephrine reuptake at NET expressed in MDCK cells; assay type: cell-based
Sequence of Sodium-dependent noradrenaline transporter (P23975 whole entry): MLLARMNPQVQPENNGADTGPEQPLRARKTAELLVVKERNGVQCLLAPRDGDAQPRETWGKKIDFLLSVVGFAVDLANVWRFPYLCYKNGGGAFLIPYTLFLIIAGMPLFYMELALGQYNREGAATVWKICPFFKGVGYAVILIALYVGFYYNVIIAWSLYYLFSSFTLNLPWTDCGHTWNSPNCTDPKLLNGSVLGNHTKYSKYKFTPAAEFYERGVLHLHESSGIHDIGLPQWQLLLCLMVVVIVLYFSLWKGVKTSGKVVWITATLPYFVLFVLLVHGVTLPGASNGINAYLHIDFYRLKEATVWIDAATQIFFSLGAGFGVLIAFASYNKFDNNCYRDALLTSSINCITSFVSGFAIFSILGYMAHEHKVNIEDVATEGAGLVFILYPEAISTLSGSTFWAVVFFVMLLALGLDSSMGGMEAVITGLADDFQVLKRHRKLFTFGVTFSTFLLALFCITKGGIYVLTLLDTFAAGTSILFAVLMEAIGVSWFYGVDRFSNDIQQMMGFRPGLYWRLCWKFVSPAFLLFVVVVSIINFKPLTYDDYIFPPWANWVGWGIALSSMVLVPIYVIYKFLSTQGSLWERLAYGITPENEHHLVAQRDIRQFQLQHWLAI

[5] = target: Sodium-dependent serotonin transporter (Homo sapiens, UniProt P31645); experiment: Inhibition of serotonin reuptake at SERT expressed in HEK293 cells; assay type: cell-based
Sequence of Sodium-dependent serotonin transporter (P31645 whole entry): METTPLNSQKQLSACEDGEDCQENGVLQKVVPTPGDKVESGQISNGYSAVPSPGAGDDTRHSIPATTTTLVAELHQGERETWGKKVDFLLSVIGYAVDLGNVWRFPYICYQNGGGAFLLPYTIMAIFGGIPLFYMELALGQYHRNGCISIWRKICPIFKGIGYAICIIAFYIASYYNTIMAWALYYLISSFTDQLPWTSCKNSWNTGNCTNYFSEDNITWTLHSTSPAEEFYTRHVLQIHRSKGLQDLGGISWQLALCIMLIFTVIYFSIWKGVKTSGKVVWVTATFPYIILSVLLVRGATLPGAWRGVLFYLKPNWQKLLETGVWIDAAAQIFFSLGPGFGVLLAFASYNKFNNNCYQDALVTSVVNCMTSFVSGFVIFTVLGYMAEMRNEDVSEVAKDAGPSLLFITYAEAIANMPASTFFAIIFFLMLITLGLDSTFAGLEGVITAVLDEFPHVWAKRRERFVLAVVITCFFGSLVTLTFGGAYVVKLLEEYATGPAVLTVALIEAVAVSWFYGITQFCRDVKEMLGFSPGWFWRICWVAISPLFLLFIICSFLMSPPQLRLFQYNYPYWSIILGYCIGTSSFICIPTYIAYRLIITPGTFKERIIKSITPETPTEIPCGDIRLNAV

Cytochrome P450 2C19 = Cytochrome P450 2C19 (Homo sapiens, UniProt P33261); experiment: Inhibition of CYP2C19 in human liver microsomes by LC-MS/MS analysis; assay type: ADME, Microsome; outline: as §1
Sequence of Cytochrome P450 2C19 (P33261 whole entry): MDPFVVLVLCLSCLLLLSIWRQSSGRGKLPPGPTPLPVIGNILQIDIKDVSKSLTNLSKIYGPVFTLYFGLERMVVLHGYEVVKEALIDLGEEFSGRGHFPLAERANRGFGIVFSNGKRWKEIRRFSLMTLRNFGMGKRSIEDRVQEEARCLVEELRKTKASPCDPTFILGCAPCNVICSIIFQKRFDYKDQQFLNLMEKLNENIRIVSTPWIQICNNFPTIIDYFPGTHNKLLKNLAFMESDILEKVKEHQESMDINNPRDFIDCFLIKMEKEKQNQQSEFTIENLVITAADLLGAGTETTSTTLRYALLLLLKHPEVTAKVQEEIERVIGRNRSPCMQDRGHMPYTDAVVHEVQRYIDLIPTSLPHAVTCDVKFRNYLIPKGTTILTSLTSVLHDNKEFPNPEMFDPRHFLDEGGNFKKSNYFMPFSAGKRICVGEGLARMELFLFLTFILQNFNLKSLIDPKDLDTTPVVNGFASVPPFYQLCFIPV

Mus musculus [6] = experiment: Toxicity in mouse assessed as increase of spontaneous locomotor activity at 30 mg/kg, po measured for 5 mins; assay type: organism-based; set-up: dose 30 mg/kg, route oral; details: in vivo
Plasma [7] = experiment: Plasma concentration in mouse assessed as (3aR,6aS)-3a-(3,4-dichlorophenyl)octahydrocyclopenta[c]pyrrole level at 3 mg/kg, po; assay type: ADME, organism-based; set-up: dose 3 mg/kg, route oral; details: in vivo
Outline: (§3)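 Male mice dosed orally at 3, 10 or 30 mg/kg in 5% transcutol/saline, 60 min before the tail suspension test. Terminal whole brain (ng/g) and plasma (ng/mL) samples taken from the test animals. Brain/plasma ratio derived from these levels.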

Plasma [8] = experiment: Plasma concentration in mouse at 10 mg/kg, po; assay type: ADME, organism-based; set-up: dose 10 mg/kg, route oral; details: in vivo; outline: as §3
Mus musculus [9] = experiment: Antidepressant activity in mouse assessed as reduction of immobility time at 100 mg/kg, po after 60 mins by tail suspension test relative to control; assay type: functional; set-up: scale not given: the % may be the effect or the level left
Outline: (§4)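 Mouse tail suspension test, male mice (10–12 per group, blind). Single oral dose in 5% transcutol in saline, 60 min pretreatment. Immobility recorded automatically for 5 min. Compared with vehicle group. Desipramine 100 mg/kg PO used as reference. One-way ANOVA with Dunnett's post test, p < 0.05.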

Mus musculus [10] = experiment: Antidepressant activity in po dosed mouse assessed as reduction of immobility time after 60 mins by tail suspension test; assay type: functional, organism-based; outline: as §4
Plasma [11] = experiment: Plasma concentration in mouse assessed as (3aR,6aS)-3a-(3,4-dichlorophenyl)octahydrocyclopenta[c]pyrrole level at 10 mg/kg, po; assay type: ADME, organism-based; set-up: dose 10 mg/kg, route oral; details: in vivo; outline: as §3
Brain [12] = experiment: Drug level in mouse brain at 30 mg/kg, po; assay type: ADME, organism-based; set-up: dose 30 mg/kg, route oral; details: in vivo; outline: as §3
Brain [13] = experiment: Drug level in mouse brain at 3 mg/kg, po; assay type: ADME, organism-based; set-up: dose 3 mg/kg, route oral; details: in vivo; outline: as §3
[14] = Ratio of drug level in brain to plasma in po dosed mouse; assay type: ADME, organism-based; details: brain and plasma, read-out: BPR; outline: as §3
[15] = target: Voltage-gated inwardly rectifying potassium channel KCNH2 (Homo sapiens, UniProt Q12809); experiment: Inhibition of human ERG expressed in CHO cells by high throughput single cell planar patch clamp method; assay type: cell-based
Sequence of Voltage-gated inwardly rectifying potassium channel KCNH2 (Q12809 whole entry): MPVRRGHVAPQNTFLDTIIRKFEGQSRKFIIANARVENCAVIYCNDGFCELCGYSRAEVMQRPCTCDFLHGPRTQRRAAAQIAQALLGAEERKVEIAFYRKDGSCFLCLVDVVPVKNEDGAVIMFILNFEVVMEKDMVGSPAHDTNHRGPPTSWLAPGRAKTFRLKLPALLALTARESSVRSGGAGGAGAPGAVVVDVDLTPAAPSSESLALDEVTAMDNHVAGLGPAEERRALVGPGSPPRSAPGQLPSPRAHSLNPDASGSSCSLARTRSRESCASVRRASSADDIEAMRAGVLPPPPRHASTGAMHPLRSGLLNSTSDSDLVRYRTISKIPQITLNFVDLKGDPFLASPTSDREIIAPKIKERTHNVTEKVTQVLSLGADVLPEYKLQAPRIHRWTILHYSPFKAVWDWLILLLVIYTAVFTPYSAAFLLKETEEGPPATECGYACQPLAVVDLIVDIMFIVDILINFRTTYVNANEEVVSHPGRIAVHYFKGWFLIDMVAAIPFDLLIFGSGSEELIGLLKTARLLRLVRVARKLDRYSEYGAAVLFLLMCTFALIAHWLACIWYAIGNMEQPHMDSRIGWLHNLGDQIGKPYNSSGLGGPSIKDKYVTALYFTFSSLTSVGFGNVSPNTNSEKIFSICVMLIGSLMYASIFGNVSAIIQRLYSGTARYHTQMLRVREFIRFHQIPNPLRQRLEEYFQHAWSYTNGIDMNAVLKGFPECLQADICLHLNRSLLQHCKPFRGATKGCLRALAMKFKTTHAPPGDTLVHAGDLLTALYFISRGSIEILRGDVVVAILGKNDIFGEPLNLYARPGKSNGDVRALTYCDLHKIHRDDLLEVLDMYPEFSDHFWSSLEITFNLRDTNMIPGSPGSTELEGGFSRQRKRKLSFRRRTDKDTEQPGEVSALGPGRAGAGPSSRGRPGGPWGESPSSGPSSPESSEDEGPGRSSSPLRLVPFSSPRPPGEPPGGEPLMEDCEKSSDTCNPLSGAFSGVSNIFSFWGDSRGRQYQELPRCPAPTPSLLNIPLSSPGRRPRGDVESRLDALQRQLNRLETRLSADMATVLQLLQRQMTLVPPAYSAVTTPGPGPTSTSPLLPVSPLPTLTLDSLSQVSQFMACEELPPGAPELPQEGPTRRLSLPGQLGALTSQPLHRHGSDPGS

Brain [16] = experiment: Drug level in mouse brain assessed as (3aR,6aS)-3a-(3,4-dichlorophenyl)octahydrocyclopenta[c]pyrrole level at 10 mg/kg, po; assay type: ADME, organism-based; set-up: dose 10 mg/kg, route oral; details: in vivo; outline: as §3
Brain [17] = experiment: Drug level in mouse brain at 10 mg/kg, po; assay type: ADME, organism-based; set-up: dose 10 mg/kg, route oral; details: in vivo; outline: as §3
Mus musculus [18] = experiment: Antidepressant activity in mouse assessed as reduction of immobility time at 30 mg/kg, po after 60 mins by tail suspension test relative to control; assay type: functional; set-up: scale not given: the % may be the effect or the level left; outline: as §4
Brain [19] = experiment: Drug level in mouse brain assessed as (3aR,6aS)-3a-(3,4-dichlorophenyl)octahydrocyclopenta[c]pyrrole level at 30 mg/kg, po; assay type: ADME, organism-based; set-up: dose 30 mg/kg, route oral; details: in vivo; outline: as §3
Brain [20] = experiment: Drug level in mouse brain assessed as (3aR,6aS)-3a-(3,4-dichlorophenyl)octahydrocyclopenta[c]pyrrole level at 3 mg/kg, po; assay type: ADME, organism-based; set-up: dose 3 mg/kg, route oral; details: in vivo; outline: as §3
Plasma [21] = experiment: Plasma concentration in mouse assessed as (3aR,6aS)-3a-(3,4-dichlorophenyl)octahydrocyclopenta[c]pyrrole level at 30 mg/kg, po; assay type: ADME, organism-based; set-up: dose 30 mg/kg, route oral; details: in vivo; outline: as §3
Plasma [22] = experiment: Plasma concentration in mouse at 3 mg/kg, po; assay type: ADME, organism-based; set-up: dose 3 mg/kg, route oral; details: in vivo; outline: as §3
Mus musculus [23] = experiment: Antidepressant activity in mouse assessed as reduction of immobility time at 10 mg/kg, po after 60 mins by tail suspension test relative to control; assay type: functional; set-up: scale not given: the % may be the effect or the level left; outline: as §4
Plasma [24] = experiment: Plasma concentration in mouse at 30 mg/kg, po; assay type: ADME, organism-based; set-up: dose 30 mg/kg, route oral; details: in vivo; outline: as §3

Sequence of Cytochrome P450 3A4 (P08684 whole entry, canonical isoform): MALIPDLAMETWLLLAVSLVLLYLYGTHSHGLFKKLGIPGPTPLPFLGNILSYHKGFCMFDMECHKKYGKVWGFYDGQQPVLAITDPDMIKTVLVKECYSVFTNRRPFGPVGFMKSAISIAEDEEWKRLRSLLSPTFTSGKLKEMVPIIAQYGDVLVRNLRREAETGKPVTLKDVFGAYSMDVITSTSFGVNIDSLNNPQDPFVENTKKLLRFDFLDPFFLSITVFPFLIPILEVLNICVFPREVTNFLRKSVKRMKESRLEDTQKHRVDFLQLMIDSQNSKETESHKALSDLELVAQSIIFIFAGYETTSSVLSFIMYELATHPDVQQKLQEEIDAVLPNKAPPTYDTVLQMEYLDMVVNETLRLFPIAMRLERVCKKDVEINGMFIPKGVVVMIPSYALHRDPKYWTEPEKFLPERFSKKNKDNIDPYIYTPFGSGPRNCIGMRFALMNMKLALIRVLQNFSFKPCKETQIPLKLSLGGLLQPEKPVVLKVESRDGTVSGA

| SMILES | IC50 (Cytochrome P450 3A4) | half-life at 3 µM [1] | IC50 [2] | IC50 (Cytochrome P450 2C9) | IC50 (CYP1A) | IC50 (Cytochrome P450 2D6) | half-life at 3 µM [3] | IC50 [4] | IC50 [5] | IC50 (Cytochrome P450 2C19) | IC50 [15] | also measured |
| --- | --- | --- | --- | --- | --- | --- | --- | --- | --- | --- | --- | --- |
| CN1C[C@@H]2CCC[C@]2(c2ccc(Cl)c(Cl)c2)C1 (single isomer, unassigned) | 12.7 µM | 0.45 h | 0.0479 µM | 9.83 µM | 1.49 µM | 4.35 µM | 0.467 h | 0.0955 µM | 0.0832 µM | 2.22 µM | – | – |
| CN1C[C@H]2CCCC[C@@]2(c2ccc(Cl)c(Cl)c2)C1 (single isomer, unassigned) | 6.5 µM | 0.75 h | 0.055 µM | > 25 µM | > 25 µM | 1.1 µM | 2.08 h | 0.0562 µM | 0.00977 µM | 11.9 µM | 4.14 µM | Activity (Mus musculus [6]): Non-toxic; Cp (Plasma [7]): 114 ng/mL; Cp (Plasma [8]): 50 ng/mL; Activity (Mus musculus [9]): 28%; Activity (Mus musculus [10]): Dose-dependent effect; Cp (Plasma [11]): 417 ng/mL; Drug uptake (Brain [12]): 4203 ng/g; Drug uptake (Brain [13]): 294 ng/g; Kp [14]: 5; Drug uptake (Brain [16]): 1878 ng/g; Drug uptake (Brain [17]): 1054 ng/g; Activity (Mus musculus [18]): 16%; Drug uptake (Brain [19]): 6193 ng/g; Drug uptake (Brain [20]): 440 ng/g; Cp (Plasma [21]): 1228 ng/mL; Cp (Plasma [22]): 14 ng/mL; Activity (Mus musculus [23]): 13%; Cp (Plasma [24]): 181 ng/mL |
| Clc1ccc([C@@]23CCC[C@@H]2CNC3)cc1Cl | > 5 µM | 1.52 h | 0.123 µM | > 25 µM | 18.7 µM | 6.96 µM | 4.37 h | 0.107 µM | 0.049 µM | 11.9 µM | 5.28 µM | – |
